M4 antag: blocks acetylcholine activation of human M4 receptor; inhibition, % at 3 µM; CHO-hM4 cells, ACh EC80, Fluo-8 calcium fluorescence; hit rate 0.73% among 360,000;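 active means inhibition above its plate's cutoff, the mean inhibition of sample wells plus 3 SD, cut at about 27% in these data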;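 further: 0% = acetylcholine EC80 with DMSO and 100% = DMSO without agonist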
CHRM5 PAM: CHRM5 positive allosteric modulation; P08912; hit rate 0.3% among 360,000; activation, % at 3 µM; CHO-K1 hM5, Fluo-8 calcium, ACh EC20 PAM; 0% = ACh EC20, 100% = ACh EC100;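 active means activation above the run cutoff, the mean activation of all test compounds plus 3 SD, cut at about 18% in these data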
Target sequence (P08912 whole entry, looked up): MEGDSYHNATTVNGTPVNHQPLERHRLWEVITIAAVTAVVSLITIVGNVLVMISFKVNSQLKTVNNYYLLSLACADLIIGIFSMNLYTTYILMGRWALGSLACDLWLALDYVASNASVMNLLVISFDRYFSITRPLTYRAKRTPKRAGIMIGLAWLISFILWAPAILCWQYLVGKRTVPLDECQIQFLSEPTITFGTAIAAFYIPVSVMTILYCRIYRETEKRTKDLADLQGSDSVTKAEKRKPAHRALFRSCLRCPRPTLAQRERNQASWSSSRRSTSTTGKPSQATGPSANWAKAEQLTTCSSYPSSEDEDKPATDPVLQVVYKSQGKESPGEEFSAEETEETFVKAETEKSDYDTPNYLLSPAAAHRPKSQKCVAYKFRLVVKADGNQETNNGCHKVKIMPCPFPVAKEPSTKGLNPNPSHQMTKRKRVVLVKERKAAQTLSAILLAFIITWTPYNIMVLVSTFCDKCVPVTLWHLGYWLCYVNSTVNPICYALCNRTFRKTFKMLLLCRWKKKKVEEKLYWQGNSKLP
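Probe or stimulus: acetylcholine, EC20 level; Assay system: human M5 receptor in CHO-K1 cells; Schedule: compound preincubation 140 s before EC20 acetylcholine addition; Technique: intracellular calcium via Fluo-8 fluorescence; Dosing: single-point, 3 µM nominal; Read-out basis: percent activation from peak-over-basal fluorescence ratio, scaled EC20-to-EC100 acetylcholine; Repeats: one well per compound, no replicates.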
CHRM5 agonist: agonists of human muscarinic M5 receptor (CHRM5) | P08912 | activation, % at 3 µM | AID 624037 | hit rate 0.19% among 360,000 | CHO-K1 hM5 cells, Fluo-8 calcium fluorescence; 0% DMSO wells, 100% maximal acetylcholine response;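 active means activation above the run's mean over test compounds plus 3 SD, cut at about 23% in these data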;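 further: signal is peak over basal fluorescence ratio across the kinetic read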
CHRM5 antagonist: blocks acetylcholine activation of human M5 receptor; inhibition, % at 3 µM; hit rate 0.59% among 360,000; AID 624040; CHO-hM5 cells, Fluo-8 calcium fluorescence, ACh EC80;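 active means inhibition above a per-plate cutoff, the mean of that plate's test compounds plus 3 SD, cut at about 27% in these data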;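 further: 0% = acetylcholine EC80 with DMSO and 100% = DMSO without agonist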
M4 PAM: positive allosteric modulators of human muscarinic M4 receptor; P08173; CHO-K1 hM4/Gqi5, Fluo-8 calcium fluorescence, ACh EC20; 0% = ACh EC20, 100% = maximal ACh; activation, % at 3 µM; hit rate 0.4% among 360,000; AID 624126;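 active means activation above its plate's cutoff, the mean activation of sample wells plus 3 SD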
M4 ag: CHRM4 agonism in calcium assay; P08173; CHO-K1 hM4/Gqi5, Fluo-8 calcium fluorescence; vehicle 0%, full acetylcholine response 100%; activation, % at 3 µM; hit rate 0.14% among 360,000;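 active means activation above the run mean over all test wells plus 3 SD, cut at about 32% in these data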;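 further: peak over basal fluorescence ratio per well then scaled between controls; 0% = DMSO wells and 100% = acetylcholine at EC100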
The depositor's hits bear a star. Most compounds without a hit are left out; they make up all but 1.8% or so of the library.

What do the screens show for `Nc1[nH]nc2nc(N3CCCC3)nc(-c3ccccc3)c12`?
M4 antag: 2; CHRM5 PAM: 25*; CHRM5 agonist: -3; CHRM5 antagonist: -7; M4 PAM: -6; M4 ag: 0

Results for COc1cc(C2CC(=O)NC3=C2C(=O)CC(C)(C)C3)cc(OC)c1O (stereo not given) ?
M4 antag: 6; CHRM5 PAM: 8; CHRM5 agonist: -1; CHRM5 antagonist: 27*; M4 PAM: 0; M4 ag: 0

How did FC(F)(F)c1ccc(Nc2nnnc3ccccc23)cc1 do in these assays?
M4 antag: 0; CHRM5 PAM: -7; CHRM5 agonist: -2; CHRM5 antagonist: 4; M4 PAM: -4; M4 ag: 1

Results for COc1ccc(C)cc1NC(=O)CCN1CC(C)OC(C)C1 (stereo not given) ?
M4 antag: -7; CHRM5 PAM: 12; CHRM5 agonist: -1; CHRM5 antagonist: 0; M4 PAM: 20*; M4 ag: 2

How did Cc1c(-c2ccccc2)[n+](=O)c(-c2ccc(Br)cc2)c(C)n1[O-] do in these assays?
M4 antag: 0; CHRM5 PAM: 3; CHRM5 agonist: 1; CHRM5 antagonist: 3; M4 PAM: -5; M4 ag: 2

Results for Cc1ccc(S(=O)(=O)NC(=O)C2(C)CCN2C(=O)COc2ccc(Cl)cc2)nc1 (stereo not given) ?
M4 antag: -10; CHRM5 PAM: -1; CHRM5 agonist: 0; CHRM5 antagonist: 0; M4 PAM: 5; M4 ag: 0

Results for CSc1ccc(CCNC(=O)CN2C(=O)c3cccnc3Oc3ccc(C)cc32)cc1 ?
M4 antag: 33*; CHRM5 PAM: -10; CHRM5 agonist: 0; CHRM5 antagonist: 25; M4 PAM: -7; M4 ag: 15

Results for COc1ccc(N(CC(=O)Nc2c(C)n(C)n(-c3ccccc3)c2=O)S(=O)(=O)c2ccc(F)cc2)cc1 ?
M4 antag: -8; CHRM5 PAM: 21*; CHRM5 agonist: -1; CHRM5 antagonist: 11; M4 PAM: 22*; M4 ag: 4

What do the screens show for `Cn1c(C(=O)NCC2CCCO2)cc2c(=O)[nH]c3ccccc3c21` (stereo not given)?
M4 antag: -15; CHRM5 PAM: 1; CHRM5 agonist: 0; CHRM5 antagonist: -7; M4 PAM: 28*; M4 ag: 3

What do the screens show for `CCCS(=O)(=O)NC(=O)C1(C)CCCN(C(=O)c2ccc3ccccc3c2)C1` (stereo not given)?
M4 antag: -6; CHRM5 PAM: 3; CHRM5 agonist: 1; CHRM5 antagonist: -3; M4 PAM: 17*; M4 ag: 1

Results for Cc1ccc(S(=O)(=O)N2CC3=C(C2)C2CC2(C)C3)cc1 (stereo not given) ?
M4 antag: 10; CHRM5 PAM: -15; CHRM5 agonist: -6; CHRM5 antagonist: 8; M4 PAM: -11; M4 ag: -1

What do the screens show for `CCOc1ccccc1NC(=O)CSc1nnnn1C1CCCC1`?
M4 antag: 6; CHRM5 PAM: 1; CHRM5 agonist: 0; CHRM5 antagonist: 7; M4 PAM: -5; M4 ag: 1

Results for CCc1nn(C(CC)C(=O)NCC(C)c2ccccc2)c(=O)c2cc3occc3n12 (stereo not given) ?
M4 antag: -2; CHRM5 PAM: -4; CHRM5 agonist: -5; CHRM5 antagonist: 6; M4 PAM: 5; M4 ag: 0

What do the screens show for `CC(=O)C1(O)CCC2C3CC(C)C4=CC(=O)CCC4(C)C3CCC21C` (stereo not given)?
M4 antag: 44*; CHRM5 PAM: -1; CHRM5 agonist: 0; CHRM5 antagonist: -8; M4 PAM: -7; M4 ag: 4
